According to ChEMBL document CHEMBL1255287, “Induction of L1 and L2 beta-lactamase production in Stenotrophomonas maltophilia is dependent on an AmpR-type regulator” (2008):
≈ marks a conversion by molar mass, not a printed value. Calls of active or inactive are those of the source. No cut-off for these calls is given here.

How the values were obtained:
[1] = tested on: Stenotrophomonas maltophilia; experiment: Induction of beta-lactamase L1 expression in Stenotrophomonas maltophilia K279a at 5 to 20 mg/L after 2 hrs […]; format: functional, organism-based
In short: (§1)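 Cells at OD600 0.4 grown 2 h with inducer at the stated concentration. Nitrocefin-hydrolysing activity measured in cell extracts, total first, then L2 alone after adding EDTA to 100 μM (inhibits L1). L1 = total − L2. Specific activity divided by that of an identically treated uninduced culture gives fold induction. Mean of three experiments.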

[2] = tested on: Stenotrophomonas maltophilia; experiment: Induction of beta-lactamase L2 expression in Stenotrophomonas maltophilia K279a at 5 to 20 mg/L after 2 hrs […]; format: functional, organism-based; in short: as §1
[3] = tested on: Stenotrophomonas maltophilia; experiment: Antimicrobial activity against Stenotrophomonas maltophilia K279a expressing beta-lactamase L1 and L2 by agar dilution method; format: functional
In short: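 MICs by BSAC standard agar dilution on Mueller-Hinton agar against wild-type K279a and its ampR frameshift derivative.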

[4] = tested on: Stenotrophomonas maltophilia; experiment: Antimicrobial activity against Stenotrophomonas maltophilia K279a harboring -121 frameshift mutation in ampR gene by agar dilution method; format: functional
In short: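 MICs by BSAC standard agar dilution on Mueller-Hinton agar against S. maltophilia K279a carrying a frameshift-disrupted ampR (ampRFS); values in mg/liter.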

[5] = tested on: Stenotrophomonas maltophilia; experiment: Induction of beta-lactamase L1 expression in Stenotrophomonas maltophilia M1 mutant assessed as L1 activity at 10 mg/L after 2 hrs by […] method; format: functional
In short: (§2)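 Nutrient broth cultures were grown to OD600 0.4, then exposed to 10 mg/liter imipenem as inducer for 2 h. Uninduced cultures were grown to OD600 0.6. Total nitrocefin-hydrolysing specific activity of cell extracts was read spectrophotometrically, then reassayed after adding EDTA to 100 μM to inhibit L1. Values are percent L1 or L2 of total activity, as means of three experiments.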

[6] = tested on: Stenotrophomonas maltophilia; experiment: Induction of beta-lactamase L2 expression in Stenotrophomonas maltophilia M1 mutant assessed as L2 activity at 10 mg/L after 2 hrs by […] method; format: functional; in short: as §2
[7] = tested on: Stenotrophomonas maltophilia; experiment: Induction of beta-lactamase L1 expression in Stenotrophomonas maltophilia M2 mutant assessed as L1 activity at 10 mg/L after 2 hrs by […] method; format: functional; in short: as §2
[8] = tested on: Stenotrophomonas maltophilia; experiment: Induction of beta-lactamase L2 expression in Stenotrophomonas maltophilia M2 mutant assessed as L2 activity at 10 mg/L after 2 hrs by […] method; format: functional; in short: as §2
[9] = tested on: Stenotrophomonas maltophilia; experiment: Induction of beta-lactamase L1 expression in Stenotrophomonas maltophilia K279a at 0.1 to 0.8 mg/L after 2 hrs […]; format: functional, organism-based; in short: as §1
[10] = tested on: Stenotrophomonas maltophilia; experiment: Induction of beta-lactamase L2 expression in Stenotrophomonas maltophilia K279a at 0.1 to 0.8 mg/L after 2 hrs […]; format: functional, organism-based; in short: as §1

SMILES | MIC [3] [µg/mL] | MIC [4] [µg/mL] | other results
CO[C@@]1(NC(=O)Cc2cccs2)C(=O)N2C(C(=O)O)=C(COC(N)=O)CS[C@@H]21 |  |  | Activity [1]: Active; Activity [2]: Active
CC1(C)S[C@@H]2[C@H](NC(=O)[C@H](N)c3ccccc3)C(=O)N2[C@H]1C(=O)O [AMPICILLIN] | 2050 (≈ 5860 µM) | 8 | 
CO/N=C(\C(=O)N[C@@H]1C(=O)N2C(C(=O)O)=C(COC(C)=O)CS[C@H]12)c1csc(N)n1 [CEFOTAXIME] | 1020 (≈ 2250 µM) | < 4 | 
CC(C)(O/N=C(\C(=O)N[C@@H]1C(=O)N2C(C(=O)[O-])=C(C[n+]3ccccc3)CS[C@H]12)c1csc(N)n1)C(=O)O [CEFTAZIDIME] | 128 (≈ 234 µM) | < 4 | 
C[C@@H](O)[C@H]1C(=O)N2C(C(=O)O)=C(SCCNC=N)C[C@H]12 [IMIPENEM ANHYDROUS] | 64 (≈ 214 µM) | < 4 | Activity [5]: 66%; Activity [6]: 34%; Activity [7]: 61%; Activity [8]: 39%; Activity [9]: Active; Activity [10]: Active
C[C@@H](O)[C@H]1C(=O)N2C(C(=O)O)=C(S[C@@H]3CN[C@H](C(=O)N(C)C)C3)[C@H](C)[C@H]12 [MEROPENEM] | 64 (≈ 167 µM) | < 4 | 
CCN1CCN(C(=O)N[C@@H](C(=O)N[C@@H]2C(=O)N3[C@@H]2SC(C)(C)[C@@H]3C(=O)O)c2ccccc2)C(=O)C1=O [PIPERACILLIN] | 2050 (≈ 3960 µM) | 32 | 
